Laboratory results taken from article PMC4220649 (Blood Cancer Journal, 2014).
Several values for one entry are separate records, joined by “and”; a condition that tells them apart may be missing. Equal entries are not always repeated. Entries after “also recorded” stand apart in the source; their conditions may differ.

Assays:
[1] = Plasma pharmacokinetics of ixazomib after IV bolus; format: in vivo, human; conditions: for DN AUC0–168 h: dose normalized; for DN AUC0–168 h / C0 / half-life / AUC0–168 h: plasma
[2] = Urine pharmacokinetics of ixazomib; format: in vivo, human
20S proteasome = 20S proteasome (Homo sapiens, UniProt P28074); test: Whole blood 20S proteasome activity; format: in vivo; conditions: for Emax / Time to Emax: whole blood 20S; for Maximal 20S proteasome inhibition / Time of maximal 20S proteasome inhibition after administration: whole blood, MTD 2.34 mg/m^2
Outline: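 Whole blood was sampled after IV bolus dosing (0.125–3.11 mg/m2) on cycle 1 days 1 and 15. 20S proteasome activity was measured by fluorogenic assay.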

[3] = test system: relapsed/refractory lymphoma; test: Disease response by International Working Group criteria for lymphoma; format: in vivo, human; conditions: for Duration of response: follicular lymphoma patient
Outline: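 CT and PET were done at screening, with repeat PET at end of cycles 2 and 4 if positive. Response was assessed at end of cycle 2, every 2 cycles to cycle 12, then every 4 cycles. Evaluable patients had measurable baseline disease and ⩾1 post-baseline assessment.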

[4] = test system: patients with relapsed or refractory light-chain amyloidosis; conditions: weekly oral ixazomib; cited from earlier work
[5] = test system: patients with relapsed or refractory MM; conditions: twice-weekly oral ixazomib; cited from earlier work
[6] = weekly oral ixazomib, relapsed or refractory MM, after multiple dosing; cited from earlier work
[7] = day 15, IV 1.4 mg/m^2, n=4, geometric mean (%CV)
[8] = day 15, IV 3.11 mg/m^2, n=2, individual values
[9] = day 1, IV 1.4 mg/m^2, n=4, geometric mean (%CV)
[10] = day 1, IV 1.76 mg/m^2, n=6, geometric mean (%CV)
[11] = day 1, IV 2.34 mg/m^2, n=7, geometric mean (%CV)
[12] = day 1, IV 3.11 mg/m^2, n=5, geometric mean (%CV)
[13] = day 15, IV 0.5 mg/m^2, n=1, individual value
[14] = day 15, IV 1 mg/m^2, n=1, individual value
[15] = day 15, IV 2.34 mg/m^2, n=7, geometric mean (%CV)
[16] = day 1, IV 0.125 mg/m^2, n=1, individual value
[17] = day 1, IV 0.25 mg/m^2, n=1, individual value
[18] = day 1, IV 0.5 mg/m^2, n=1, individual value
[19] = day 1, IV 1 mg/m^2, n=1, individual value
[20] = day 15, IV 0.25 mg/m^2, n=1, individual value

CC(C)C[C@H](NC(=O)CNC(=O)c1cc(Cl)ccc1Cl)B(O)O [ixazomib]
Dose proportionality of plasma exposure ([1]; 0.5–3.11 mg/m^2): increased dose proportionally; also recorded: dose-proportionality of ixazomib exposure | Accumulation of ixazomib between day 1 and day 15 doses ([1]; AUC0–168 h, Figure 1d): approximately twofold | Accumulation ratio [1, 7]: 2.17 (7) | Accumulation ratio ([1]; day 15, IV 2.34 mg/m^2, n=6, geometric mean (%CV)): 2.27 (15) | Accumulation ratio [1, 8]: 2.02 and 2.21 | DN AUC0–168 h [1, 9]: 221 (41) hr/ng/ml/mg | DN AUC0–168 h [1, 10]: 259 (49) hr/ng/ml/mg | DN AUC0–168 h [1, 11]: 257 (50) hr/ng/ml/mg | DN AUC0–168 h [1, 12]: 278 (46) hr/ng/ml/mg | DN AUC0–168 h [1, 13]: 151 h/ng/mL/mg | DN AUC0–168 h [1, 14]: 385 h/ng/mL/mg | DN AUC0–168 h [1, 7]: 481 (34) hr/ng/ml/mg | DN AUC0–168 h [1, 15]: 500 (55) hr/ng/ml/mg | C0 ([1]; human, iv, 0.25 mg/m2, C0, plasma, day 1, IV 0.25 mg/m^2, n=1, individual value): 0.0594 µg/mL | C0 ([1]; human, iv, 1 mg/m2, C0, plasma, day 15, IV 1 mg/m^2, n=1, individual value): 0.383 µg/mL | C0 ([1]; human, iv, 1.4 mg/m2, C0, plasma, day 1, IV 1.4 mg/m^2, n=4, geometric mean (%CV)): 0.714 µg/mL | C0 ([1]; human, iv, 1.4 mg/m2, C0, plasma, day 15, IV 1.4 mg/m^2, n=4, geometric mean (%CV)): 0.497 µg/mL | half-life ([1]; human, iv, 1.4 mg/m2, t½, terminal disposition phase half-life, day 15, IV 1.4 mg/m^2, n=4, geometric mean (%CV)): 209 h | C0 ([1]; human, iv, 1.76 mg/m2, C0, plasma, day 1, IV 1.76 mg/m^2, n=7, geometric mean (%CV)): 0.542 µg/mL | C0 ([1]; human, iv, 1.76 mg/m2, C0, plasma, day 15, IV 1.76 mg/m^2, n=3, geometric mean (%CV)): 0.499 µg/mL | half-life ([1]; human, iv, 1.76 mg/m2, t½, terminal disposition phase half-life, day 15, IV 1.76 mg/m^2, n=3, geometric mean (%CV)): 146 h | C0 ([1]; human, iv, 2.34 mg/m2, C0, plasma, day 15, IV 2.34 mg/m^2, n=7, geometric mean (%CV)): 0.803 µg/mL | half-life ([1]; human, iv, 2.34 mg/m2, t½, terminal disposition phase half-life, day 15, IV 2.34 mg/m^2, n=7, geometric mean (%CV)): 108 h | C0 ([1]; human, iv, 3.11 mg/m2, C0, plasma, day 1, IV 3.11 mg/m^2, n=5, geometric mean (%CV)): 0.961 µg/mL | C0 ([1]; human, iv, 3.11 mg/m2, C0, plasma, day 15, IV 3.11 mg/m^2, n=2, individual values): 1.11 µg/mL | half-life ([1]; human, iv, 3.11 mg/m2, t½, terminal disposition phase half-life, day 15, IV 3.11 mg/m^2, n=2, individual values): 97.9 h | half-life ([1]; human, iv, Terminal half-life, after multiple dosing, weekly IV): 96 to 288 h | Rapid initial disposition phase over by ([1]; multi-phasic disposition after IV administration): ≤ 4 h | AUC0–168 h [1, 9]: 637 (30) hr/ng/ml | AUC0–168 h [1, 10]: 821 (48) hr/ng/ml | AUC0–168 h [1, 11]: 1060 (37) hr/ng/ml | AUC0–168 h [1, 12]: 1680 (39) hr/ng/ml | AUC0–168 h [1, 13]: 175 h/ng/mL | AUC0–168 h [1, 14]: 732 h/ng/mL | AUC0–168 h [1, 7]: 1390 (24) hr/ng/ ml | AUC0–168 h [1, 15]: 2110 (41) hr/ng/ ml | AUC0–168 h [1, 8]: 2090 h/ng/mL and 3080 h/ng/mL | C0 [1, 8]: 1.28 µg/mL | Fraction of ixazomib excreted unchanged in urine ([2]; 25 patients, days 1 and 15, 0 to 4 h): < 1 % of the administered dose | CL renal ([2]; human, urine, intravenous): < 8.5 mL/min | Dose dependence of maximal whole blood 20S proteasome inhibition (20S proteasome; 0.125–3.11 mg/m^2): dose-dependent increase | AUE0–168 h (20S proteasome; area under 20S inhibition vs time curve, day 1, IV 1.4 mg/m^2, n=3, mean (±s.d.)): 2000 (±1160) % inhibition/h | Emax (20S proteasome; [16]): 5.15 % inhibition | Time to Emax (20S proteasome; [16]): 0.25 h | Emax (20S proteasome; [17]): 18.5 % inhibition | Time to Emax (20S proteasome; [17]): 0.083 h | Emax (20S proteasome; [18]): 33.2 % inhibition | Time to Emax (20S proteasome; [18]): 0.1 h | Emax (20S proteasome; [19]): 50.5 % inhibition | Time to Emax (20S proteasome; [19]): 0.083 h | Emax (20S proteasome; day 1, IV 1.4 mg/m^2, n=3, mean (±s.d.)): 66.3 (±14.8) % inhibition | Time to Emax (20S proteasome; day 1, IV 1.4 mg/m^2, n=3, median (range)): 0.117 (0.1–0.133) h | Emax (20S proteasome; day 1, IV 1.76 mg/m^2, n=7, mean (±s.d.)): 72.2 (±8.1) % inhibition | Time to Emax (20S proteasome; day 1, IV 1.76 mg/m^2, n=7, median (range)): 0.083 (0.083–0.1) h | Emax (20S proteasome; day 1, IV 2.34 mg/m^2, n=5, mean (±s.d.)): 81.9 (±3.2) % inhibition | Time to Emax (20S proteasome; day 1, IV 2.34 mg/m^2, n=5, median (range)): 0.083 (0.083–0.25) h | Emax (20S proteasome; day 1, IV 3.11 mg/m^2, n=4, mean (±s.d.)): 80.2 (±3.6) % inhibition | Time to Emax (20S proteasome; day 1, IV 3.11 mg/m^2, n=4, median (range)): 0.109 (0.083–0.533) h | Emax (20S proteasome; [20]): 64.3 % inhibition | Time to Emax (20S proteasome; [20]): 0.1 h | Emax (20S proteasome; [13]): 19.2 % inhibition | Time to Emax (20S proteasome; [13]): 0.1 h | Emax (20S proteasome; [14]): 44.4 % inhibition | Time to Emax (20S proteasome; [14]): 0.083 h | Emax (20S proteasome; day 15, IV 1.4 mg/m^2, n=3, mean (±s.d.)): 69.8 (±10.6) % inhibition | Time to Emax (20S proteasome; day 15, IV 1.4 mg/m^2, n=3, median (range)): 0.083 (0.083–0.083) h | Emax (20S proteasome; day 15, IV 1.76 mg/m^2, n=3, mean (±s.d.)): 74.8 (±4.5) % inhibition | Time to Emax (20S proteasome; day 15, IV 1.76 mg/m^2, n=3, median (range)): 0.083 (0.033–0.083) h | Emax (20S proteasome; day 15, IV 2.34 mg/m^2, n=4, mean (±s.d.)): 79.6 (±4.9) % inhibition | Time to Emax (20S proteasome; day 15, IV 2.34 mg/m^2, n=4, median (range)): 0.167 (0.083–0.25) h | Emax (20S proteasome; [8]): 82.3 % inhibition and 85 % inhibition | Time to Emax (20S proteasome; [8]): 0.083 h and 0.117 h | Maximal 20S proteasome inhibition (20S proteasome; day 1): 82% | Time of maximal 20S proteasome inhibition after administration (20S proteasome; day 1): 5 min | Maximal 20S proteasome inhibition (20S proteasome; day 15): 80% | Time of maximal 20S proteasome inhibition after administration (20S proteasome; day 15): 10 min | Patients achieving responses (CR or PR) ([3]; 26 evaluable patients): five | Duration of response ([3]; 1.4 mg/m^2): 24.1 months | Duration of response ([3]; 2.34 mg/m^2): 2 months | Responders among follicular lymphoma patients ([3]; one complete and three partial responses): 4/11 and 4 of 11 | Responders among peripheral T-cell lymphoma patients ([3]; partial response): 1/4 | Median duration of stable disease ([3]; six patients, range 1.7–5.4): 3.6 months | Rate of all-cause rash/maculopapular rash [4]: 18% | Rate of drug-related rash [5]: 28% | Rate of drug-related skin and subcutaneous tissue disorders [5]: 40% | Terminal half-life [6]: 96 to 288 h
